Myeloid diff MLP = promotes myeloid progenitor differentiation. ER-HoxA9 myeloid progenitors, lysozyme-GFP differentiation, flow cytometry. calls only at 10 µM. actives 1% (n = 360,000). AID 624256;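 active means normalized GFP-positive differentiation at or above the plate's own cutoff, the solvent-only control mean plus 3 SD; inconclusive means no clear call, values can overlap the other calls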;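 further: cells exposed to compound for four days before flow analysis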
GRK2 inh = blocks RNA aptamer binding to human GRK2; P25098; bead flow cytometry, FAM-aptamer displacement from GRK2; inhibition of aptamer binding, % at 10 µM; actives 0.59% (n = 330,000); AID 488847;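 active means inhibition of aptamer binding above 40%, roughly 3 SD of noise, on plates passing a quality check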;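 further: median bead fluorescence of bound FAM aptamer so fluorescent compounds give negative values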
SKN-1 inh = C. elegans SKN-1 inhibition; C. elegans VP596 Pgst-4::GFP/RFP ratio, acrylamide-induced, 24 h; inhibition, % at 21.8 µM; actives 0.49% (n = 360,000);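 active means interference check ratio from 0.5 to 1.5 plus GFP to RFP signal ratio inhibition reaching or exceeding a fixed threshold, cut at about 30% in these data, passing the limit was not always enough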
T cell HTS = T cell immune modulation candidate. 2C CD8+ T cell-vesicle binding, flow cytometry; stronger effect = lower value. response (vesicle binding), % at 7 µM. actives 0.068% (n = 330,000);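 active means response, share of CD8 T cells binding vesicles, and their 90th percentile fluorescence all below set limits, cut at about 80% in these data, passing the limit was not always enough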;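 further: values below 100% mean blocked vesicle binding to the CD8+ T cells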
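Assay system – 2C mouse CD8+ T cells · Also added – QL9-loaded Drosophila micro-vesicles · Timing – Cell–vesicle co-incubation 1.5 h at 37 °C, staining 20 min on ice · Signal – flow cytometry of vesicle-bound cells · Measure – percent CD8+ FL2 mean versus row control · Controls – Peptide-free naked vesicles (low) and QL9 vesicles with 0.7% DMSO vehicle (high)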
Rce1 inh = inhibitors of yeast Ras-converting enzyme; Q03530; yeast membranes, quenched prenylated peptide cleavage fluorescence; calls only; actives 0.27% (n = 290,000);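 active means fall in fluorescence gain of 50% or more versus controls, with final raw signal at or below 3038400; inconclusive means same 50% fall but final raw signal above 3038400; inactive means fall in fluorescence gain under 50%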;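 further: plate controls were neutral control wells for no effect and wells lacking membranes for full effect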
Target sequence (Q03530 whole entry, looked up): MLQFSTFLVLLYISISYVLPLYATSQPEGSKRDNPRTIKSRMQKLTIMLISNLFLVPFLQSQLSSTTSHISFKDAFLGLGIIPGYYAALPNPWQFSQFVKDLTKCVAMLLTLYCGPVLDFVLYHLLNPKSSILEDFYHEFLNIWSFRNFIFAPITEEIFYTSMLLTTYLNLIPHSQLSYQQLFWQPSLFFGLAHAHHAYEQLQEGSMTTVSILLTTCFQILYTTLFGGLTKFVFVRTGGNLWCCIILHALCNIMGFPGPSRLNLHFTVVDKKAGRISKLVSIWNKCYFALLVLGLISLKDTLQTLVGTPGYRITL
Rin1 Abl inh = inhibitors of human Rin1-Abl protein interaction; TR-FRET Rin1/Abl binding, biochemical; inhibition, % at 7.35 µM; actives 0.4% (n = 360,000); AID 588664; in the data active means inhibition above about 5%, passing the limit was not always enough
Myeloid diff = compounds promoting myeloid differentiation; calls only; ER-HoxA9 myeloid progenitors, GFP/Mac1 double-positive flow; shares compounds with Myeloid diff MLP; actives 2% (n = 2,300);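 active means share of green or green-and-red cells above 9 and 9% in run 1 or 4 and 3% in run 2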
GFP autofluor = compound fluorescence in myeloid differentiation counter-screen | shares compounds with Myeloid diff MLP | ER-HoxA9 myeloid progenitors, no estrogen, GFP autofluorescence flow cytometry; vehicle wells 0%, positive control 100% | actives 7.4% (n = 2,300) | fluorescence response, % (no concentration beside the values);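 active means over 5% cells positive for green fluorescent reporter, or over 2% positive for both it and APC stain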;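 further: range taken on the double positive population between DMSO and positive control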
* marks the source's active call; other numbers are inactive results. Shown are actives, neighbours in structure and some others; about 2.6% of the full set was active somewhere.

O=C(CCc1nc(-c2ccccc2F)no1)NC1CCN(Cc2ccccc2)CC1 was read as Myeloid diff MLP inactive, GRK2 inh 0.0, SKN-1 inh 14.3, T cell HTS 319.4, Rce1 inh inactive, Rin1 Abl inh 2.8, Myeloid diff inactive and GFP autofluor 0.0.
`O=C(NCCN1CCc2ccccc2C1)C1CCN(S(=O)(=O)N2CCC3(CC2)OCCO3)CC1` gave Myeloid diff MLP inactive, GRK2 inh 0.0, SKN-1 inh -0.6, T cell HTS 272.9, Rce1 inh inactive and Rin1 Abl inh 4.0.
For CC1=NN(C(C#N)c2ccc(F)cc2)C(C)(C)C1 (centres undefined) the results were Myeloid diff MLP active, GRK2 inh 4.0, SKN-1 inh 3.1, T cell HTS 174.3, Rce1 inh inactive, Rin1 Abl inh 2.6, Myeloid diff inactive and GFP autofluor 0.3.
`COc1ccc(N2CCN(C(=O)c3ccc(Br)o3)CC2)cc1` gave Myeloid diff MLP inactive, GRK2 inh 0.0, SKN-1 inh 20.5, T cell HTS 237.9, Rce1 inh inactive and Rin1 Abl inh 3.5.
`Cc1ccc(S(=O)(=O)N2C[C@H]3C(=O)C[C@@H](c4ccccc4)N(S(=O)(=O)c4ccc(Br)cc4)[C@H]3C[C@H]2c2ccccc2)cc1` gave Myeloid diff MLP active, SKN-1 inh -6.6, Rin1 Abl inh 3.4, Myeloid diff inactive and GFP autofluor 3.6.
For O=C(O)COn1c(-c2ccc(Cl)cc2)nc2ccc(Cl)cc21 the results were Myeloid diff MLP inactive, GRK2 inh 2.0, SKN-1 inh 12.0, T cell HTS 485.1, Rce1 inh inactive and Rin1 Abl inh 0.3.
O=C(CC1C(=O)NCCN1Cc1cccc(Oc2ccccc2)c1)NCCc1ccccn1 (centres undefined) was read as Myeloid diff MLP active, GRK2 inh 0.0, SKN-1 inh -1.5, T cell HTS 319.0, Rce1 inh inactive, Rin1 Abl inh -5.1, Myeloid diff inactive and GFP autofluor 0.3.
Screening O=C(c1ccccc1F)N1CCN(c2ccccc2F)CC1 returned Myeloid diff MLP inactive, GRK2 inh 0.0, SKN-1 inh -20.0, T cell HTS 318.7, Rce1 inh inactive and Rin1 Abl inh 2.1.
For COc1ccc(Nc2nc3ccccc3s2)cc1 the results were Myeloid diff MLP inactive, GRK2 inh 0.0, SKN-1 inh 8.6, T cell HTS 210.2, Rce1 inh inactive and Rin1 Abl inh -4.9.
Screening C=CCc1ccc(OCC(O)CN2CCc3ccccc3C2)c(OC)c1 (centres undefined) returned Myeloid diff MLP inactive, GRK2 inh 0.0, SKN-1 inh -14.4, T cell HTS 170.6, Rce1 inh inactive and Rin1 Abl inh -2.6.
O=C1c2cccnc2C(Nc2ccccc2)N1Cc1ccco1 (centres undefined) was read as Myeloid diff MLP inactive, GRK2 inh 5.0, SKN-1 inh -11.0, T cell HTS 349.4, Rce1 inh inactive, Rin1 Abl inh -0.8, Myeloid diff inactive and GFP autofluor 0.0.
O=C(c1ccc(Cl)c(Cl)c1)N1CCC(=O)N([C@H](COCc2ccccc2)Cc2ccccc2)CC1 was read as Myeloid diff MLP inactive and SKN-1 inh -1.7.
Cn1c(C(=O)NN)cc2cc(Oc3ccccc3)ccc21 was read as Myeloid diff MLP inactive, GRK2 inh 1.0, SKN-1 inh 3.6, T cell HTS 240.4, Rce1 inh inactive and Rin1 Abl inh -3.4.
C[C@H](CO)N1C[C@H](C)[C@H](CN(C)C(=O)Nc2ccc(N3CCN(C)CC3)cc2)OCc2cnnn2CCCC1=O was read as Myeloid diff MLP inactive, SKN-1 inh -3.8 and Rin1 Abl inh -4.3.
